Rows were chosen to be rich in hits. Some 1.8% of all compounds tested hit in one or more screens of this group.
NPY Y1 blocker: NPY-Y1 (human) receptor antagonism; P25929; HEK293-CNG Y1 cells, membrane potential fluorescence; NPY at EC95, then isoproterenol; inhibition, % at 3.6 µM; actives 1% (n = 200,000);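 active = inhibition above the campaign mean inhibition of all tested compounds plus 3 SD, cut at about 20% in these data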;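 also: 0% = DMSO wells given NPY plus isoproterenol and 100% = isoproterenol alone without NPY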
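Material: Y1- and CNG-channel-expressing HEK293 cells / Probe or stimulus: NPY 25 nM then isoproterenol 1 µM plus Ro 20-1724 25 µM / Doses: 3.6 µM single dose, DMSO 0.4% / Schedule: compound incubation 1 h at room temperature, readout 45 min post-stimulation / Signal: membrane potential fluorescence / Benchmarks: isoproterenol-only wells as full block versus NPY-plus-isoproterenol wells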
NPY-Y2 PAM-ag: potentiates or activates human NPY-Y2 receptor; actives 0.45% (n = 220,000); activation, % at 3.6 µM; P49146; cells expressing NPY-Y2, potentiator/agonist read-out; in the data active = activation above about 27%;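 also: cells stimulated with NPY near EC25 plus isoproterenol at EC100; 0% = vehicle plus submaximal agonist and 100% = vehicle plus saturating agonist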
Target sequence (P49146 whole entry, looked up): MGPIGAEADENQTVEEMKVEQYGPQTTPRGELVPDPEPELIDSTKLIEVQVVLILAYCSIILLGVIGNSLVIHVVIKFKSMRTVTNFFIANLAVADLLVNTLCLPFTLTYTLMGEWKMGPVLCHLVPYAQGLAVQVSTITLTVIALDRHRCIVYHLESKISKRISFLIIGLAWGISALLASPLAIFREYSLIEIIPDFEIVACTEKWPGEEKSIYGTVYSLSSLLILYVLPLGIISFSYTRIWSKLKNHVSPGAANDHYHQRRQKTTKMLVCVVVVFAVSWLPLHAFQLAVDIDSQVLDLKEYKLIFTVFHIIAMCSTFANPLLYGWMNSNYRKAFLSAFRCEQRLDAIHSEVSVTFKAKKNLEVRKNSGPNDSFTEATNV
NPY-Y2 antag: NPY-Y2 (human) receptor antagonism. inhibition, % at 2.7 µM. actives 0.99% (n = 140,000). AID 793. P49146. NPY-Y2 expressing cells, antagonist mode; in the data active = inhibition above about 17%;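 also: 0% = vehicle with agonist challenge and 100% = reference antagonist with challenge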
NPY1 pot ag: human NPY-Y1 potentiation or agonism, primary screen. P25929. NPY-Y1 expressing cells, potentiator/agonist activation. activation, % at 3.6 µM. actives 0.37% (n = 220,000). AID 1304; in the data active = activation above about 33%, passing the limit was not always enough;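 also: cells stimulated with NPY at EC10 then isoproterenol at EC100; 0% = low agonist plus stimulus and 100% = saturating agonist plus stimulus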
* = called active by the depositor; x = not tested or not shown.

SMILES	NPY Y1 blocker	NPY-Y2 PAM-ag	NPY-Y2 antag	NPY1 pot ag
O/N=C(\c1ccc(Cl)cc1Cl)c1ncc(C(F)(F)F)cc1Cl	4	7	11	11
N=c1c2c(ncn1Cc1ccco1)Oc1ccc3ccccc3c1C2c1ccccc1 (stereo not given)	39*	5	33*	-11
FC(F)(F)c1ccc(-c2n[nH]c(=S)o2)nc1	x	-8	x	2
CCC(CC)c1nn2c(N)c(/C=C3\C(C)=Nc4ccccc43)c(=O)nc2s1	x	51*	x	88*
CC1CN(c2oc(COc3ccc(Cl)cc3Cl)nc2C#N)CC(C)O1 (stereo not given)	29*	-2	23*	-17
N#Cc1c(NC(=O)C2CC(c3ccccc3Cl)=NO2)sc2c1CCC2 (stereo not given)	8	-26	15	-34
Clc1ccc(CN(Cc2ccc(Cl)cc2)c2nn[nH]n2)cc1	31*	-26	x	-30
CCc1noc(C)c1C(=O)N1CC(C)OC(C)C1 (stereo not given)	-10	96*	-1	78*
CCOC(=O)C1CCCN(C(=O)c2cnn3c(C(F)F)cc(-c4ccc(C)cc4)nc23)C1 (stereo not given)	30*	-1	26*	-33
CCOC(=O)CSc1nc2cc(S(=O)(=O)Nc3ccccc3OC)ccc2o1	-2	45*	-1	70*
CCOC(=O)C1CCN(CC(O)COCc2ccc3c(c2)OCO3)CC1 (stereo not given)	-1	-3	x	1
Fc1ccc(C(c2nnnn2CCc2ccccc2)N2CCCc3ccccc32)cc1 (stereo not given)	27*	5	38*	-6
CCOc1ccc(-c2cc(C(=O)OC)[nH]n2)cc1	6	5	x	10
Cc1cnc(NC(=O)c2c(-c3ccccc3)noc2C)s1	x	1	x	19
CCOC(=O)c1ccc(-c2ccc(/C=C(\C#N)C(=O)NCc3cccs3)o2)cc1	1	6	17*	5
COc1cccc(N2CCN(Cc3nnnn3C3CCCCC3)CC2)c1	-1	5	x	16
C(=N\Nc1nc2ccccc2[nH]1)/c1c[nH]c2ccccc12	-6	34*	0	44*
CN(C)S(=O)(=O)c1cccc(NC(=O)COC(=O)c2cccn2C)c1	4	2	x	-14
CN(C(=O)Cn1cc(C(F)(F)F)ccc1=O)c1c(N)n(Cc2ccccc2)c(=O)[nH]c1=O	x	4	x	-15
O=S(=O)(NCc1ccc2c(c1)OCO2)c1ccc2oc3ccccc3c2c1	21*	-35	19*	-67
CC(C)(C)SCCNC(=O)CN(c1ccccc1)S(=O)(=O)c1ccc(F)cc1	7	-5	x	7
C=C1C(=O)[C@@]23[C@H](O)C[C@@H]4C(C)(C)CC[C@H](O)[C@@]4(C)[C@@H]2CC[C@@H]1[C@H]3O	-8	22	-1	21
O=S(=O)(N/N=C/c1ccc2c(c1)OCCO2)c1ccc(Cl)cc1	3	-20	13	1
O=S(=O)(c1cnc(Cl)c(Cl)c1)N1CCCc2ccccc21	-2	14	3	-1
COc1ccc(-c2nnc(SCc3ccccc3)n2N)cc1	1	-29	0	3
SMILES	NPY Y1 blocker	NPY-Y2 PAM-ag	NPY-Y2 antag	NPY1 pot ag
Cc1ccccc1CSc1nnc(-c2ccco2)n1Cc1ccco1	10	1	14	-10
COCC(=O)N1CCN(c2ccc([N+](=O)[O-])cc2)CC1	-5	19	4	42*
C#CCNC(=O)C1=C[C@H](c2coc3ccccc3c2=O)[C@@H](CCCO)[C@H](OCC)O1	3	-5	x	-3
Cc1nn(C)c(=O)n1N(C)c1ncc(C(F)(F)F)cc1Cl	0	-6	x	-13
CC1(C)C2CCC(C2)C1(C)NC(=O)CNC1CCCCC1 (stereo not given)	8	-12	x	-8
COc1ccc(Cc2noc(CN3CCN(C4CCc5ccccc5C4)CC3)n2)cc1OC (stereo not given)	10	-22	x	-6
COc1ccc(OCCCNCCc2ccccc2)cc1	21*	-11	x	0
CN1/C(=C/C2CC(=O)N(c3ccc([N+](=O)[O-])cc3)C2=O)C(C)(C)c2ccccc21 (stereo not given)	7	-1	-1	0
CC1CCCc2sc3nc(N4CCN(CCO)CC4)n4ncnc4c3c21 (stereo not given)	40*	-29	25*	-51
O=C(c1nc2ccc(Cl)cn2c1CNCC[C@@H]1C[C@@H]2C=C[C@H]1C2)N1CCCCCCC1	18	-2	x	3
COc1ccc([C@H]2[C@H](C(=O)C(C)(C)C)N3N=Cc4ccccc4C3[C@]23N=C(c2ccccc2)OC3=O)cc1 (stereo not given in full)	27*	6	1	13
COc1ccc(C2=Nn3c(nnc3-c3ccccc3OC)SC2)cc1OC	30*	-32	30*	-75
COc1cc(/C=N/N2C(=O)c3ccccc3NC2(C)c2cccc([N+](=O)[O-])c2)cc(Br)c1O (stereo not given)	3	1	17*	-2
COc1ccc(-n2c(SCc3ccc([N+](=O)[O-])cc3)nnc2-c2ccccc2)cc1	99*	-6	112*	-98
COc1ccc(/C=N/NC(=O)c2sccc2OCc2ccc(F)cc2)cc1OC	12	-27	26*	-21
O=C(CCc1nc(-c2ccccc2)c(-c2ccccc2)o1)OCc1ccc(Cl)cc1	17	-17	13	-34
CCOC(=O)C1CCN(C(=O)c2sccc2Cl)CC1	x	-12	x	12
CC1CCC(NC(=O)c2ccc(NC(=O)c3ccc(=O)[nH]c3)cc2)CC1 (stereo not given)	-1	15	2	-6
Cc1cc(Nc2ccccc2)nc(NCc2ccccc2)n1	5	-17	17	-24
Cc1ccc(C(C(=O)NC2CCCC2)N(Cc2ccc3c(c2)OCO3)C(=O)Cc2cccs2)cc1 (stereo not given)	15	9	22*	-19
c1ccc(-c2ccccc2OCCCN2CCCCC2)cc1	28*	-6	18*	13
COCCn1nnnc1CN(CCc1ccccc1)Cc1cc2ccc(C)cc2[nH]c1=O	8	-17	-1	-24
CCc1n[nH]c(=S)n1/N=C/c1ccc2c(c1)OCO2	5	-15	4	-6
Cc1cccc2nc(-c3ccco3)c(Nc3ccccc3)n12	-7	34*	x	47*
CN(C)C(=O)C1C2NC(=S)N(c3cccc(Cl)c3)C1(C)Oc1ccc(Cl)cc12 (stereo not given)	-9	29*	x	51*
SMILES	NPY Y1 blocker	NPY-Y2 PAM-ag	NPY-Y2 antag	NPY1 pot ag
COc1ccc(C(C)(C)C)cc1NC(=O)c1cc(S(=O)(=O)N(C)C)ccc1N1CCCC1	25*	4	22*	0
O=C(O)Cn1nnnc1SCC(=O)Nc1ccc(F)cc1F	4	6	x	11
O=C(c1ccccc1)c1ccc(OCC(O)CN2CCN(Cc3ccccc3)CC2)cc1 (stereo not given)	3	-7	4	-49
CC1CCC(C(C)C)C(OCC(O)CNC(C)C)C1 (stereo not given)	x	98*	x	107*
COc1ccc(C2C(C(=O)Nc3cc(OC)c(OC)c(OC)c3)c3ccccc3C(=O)N2C)cc1 (stereo not given)	-1	31*	x	37*
COC(=O)/C(=C/c1cn(C)c2ccccc12)[N+](=O)[O-]	-6	2	1	20
CCOC(=O)N1CCC(n2c(SCC(=O)NCc3ccccc3)nc3ccccc3c2=O)CC1	4	-25	8	-17
O=C(Nc1ccc(-n2ccc(C(F)(F)F)n2)cc1)Nc1cccc(Cl)c1	x	40*	x	52*

High-throughput results deposited in PubChem BioAssay by The Scripps Research Institute Molecular Screening Center.
